Assay outcomes (PubChem)
Compounds with a hit are over-represented: about 2.2% of the library has one in this group of screens.
Exocytosis inh = blocks lytic granule exocytosis; TALL-104 LAMP-1 surface exposure, flow cytometry; cells stimulated with thapsigargin and PMA; inhibition, % at 10 µM; 0.66% of 360,000 active;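 active = inhibition above about 55%, limit read from the data; inconclusive = no clear call, values can overlap the other calls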
NRP1-CendR mod = alters CendR peptide binding to human NRP-1 | O14786 | FAM-RPARPAR peptide binding to NRP-1, fluorescence polarization | inhibition, % at 25 µM | 0.85% of 360,000 active;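 active = inhibition or corrected inhibition above about 18%, plus a signal ratio from 0.5 to 1.5, limit read from the data, passing the limit was not always enough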
V-ATPase pHluor = regulators of yeast V-ATPase proton transport; S. cerevisiae, pHLuorin cytosolic pH fluorescence; response, % at 10 µM; 0.37% of 350,000 active; AID 504577; in the data active = response mostly above about 7.3%, no sharp cut-off; inactive = mostly below about 5.4%; note: actives read high
ASAP1 GAP inh = blocks human ASAP1-stimulated Arf1 GTP hydrolysis; Q9ULH1; GDP FP detection; inhibition, % at 16.5 µM; 0.19% of 360,000 active; in the data active = inhibition above about 25%;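 note: 0% = vehicle with enzyme and substrate and 100% = no enzyme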
Target sequence (Q9ULH1 325-724 limits assumed): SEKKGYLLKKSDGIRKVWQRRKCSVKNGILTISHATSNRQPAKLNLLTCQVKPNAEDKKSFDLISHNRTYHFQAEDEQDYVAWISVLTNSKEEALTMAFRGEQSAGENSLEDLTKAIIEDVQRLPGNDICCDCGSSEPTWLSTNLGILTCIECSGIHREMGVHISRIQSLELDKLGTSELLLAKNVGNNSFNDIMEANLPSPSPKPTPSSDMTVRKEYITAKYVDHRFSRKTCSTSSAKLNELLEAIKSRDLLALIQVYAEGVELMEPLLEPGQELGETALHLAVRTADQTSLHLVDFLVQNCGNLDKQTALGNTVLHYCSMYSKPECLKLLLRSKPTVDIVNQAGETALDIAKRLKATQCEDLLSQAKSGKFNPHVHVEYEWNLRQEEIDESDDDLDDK
ARFGAP1 inh = inhibits rat ARF GTPase activating protein 1; Q62848; AID 651572; 0.26% of 360,000 active; Arfgap1-stimulated ARF1 GTP hydrolysis, GDP FP detection; inhibition, % at 16.5 µM;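 active = inhibition above a per-plate limit, mean inhibition of low control wells plus 3 SD, cut at about 25% in these data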;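 note: 0% = DMSO wells with enzyme and 100% = wells lacking Arfgap1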
Target sequence (Q62848 1-136 limits assumed): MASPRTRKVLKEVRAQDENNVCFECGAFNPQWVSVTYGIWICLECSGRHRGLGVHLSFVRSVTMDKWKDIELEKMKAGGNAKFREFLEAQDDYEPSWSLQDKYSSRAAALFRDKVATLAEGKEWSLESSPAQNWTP
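System: truncated rat Arfgap1 GAP domain / Medium: HEPES-based buffer, pH 7.5 / Also added: N-terminally truncated human ARF1-GTP substrate / Incubation: enzyme reaction 120 min at 25 °C after 20 min preincubation / Measured by: FP of antibody-bound GDP Alexa 633 tracer, ex 620/em 688 nm / Replicates: singlicate, each compound tested once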
Exocytosis CP01 = blocks lytic granule exocytosis; inhibition, % at 10 µM; 11% of 1,500 active; TALL-104 cells, LAMP-1 externalization, flow cytometry; stimulated with PMA plus thapsigargin; shares compounds with Exocytosis inh; AID 651954; in the data active = inhibition above about 60%;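 note: 0% = stimulated vehicle wells and 100% = unstimulated wells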
* marks the source's active call; other numbers are inactive results.

How did O=C(CCNC(=O)c1ccc(Cl)cc1)Nc1ccc(S(=O)(=O)N2CCOCC2)cc1 do in these assays?
Exocytosis inh: 8; NRP1-CendR mod: 9; V-ATPase pHluor: 2; ASAP1 GAP inh: 16; ARFGAP1 inh: 7

How did O=C(CCN1CCOCC1)c1ccc(Br)cc1 do in these assays?
Exocytosis inh: 96*; NRP1-CendR mod: -3; V-ATPase pHluor: 10; ASAP1 GAP inh: -9; ARFGAP1 inh: -2; Exocytosis CP01: 41

How did Cc1ccc(S(=O)(=O)N2CCCc3nc(-c4ccccc4)ccc32)cc1 do in these assays?
ASAP1 GAP inh: 10; ARFGAP1 inh: 14

What do the screens show for `CC(C)[C@H](NC(=O)c1ccc(Cl)cc1Cl)C(=O)N1CCC[C@H]1C(=O)NCc1ccccc1`?
ASAP1 GAP inh: 6; ARFGAP1 inh: -8

Results for CSc1ccc(C(=O)C2CCCN(S(=O)(=O)N(C)C)C2)cc1 (centres undefined) ?
Exocytosis inh: -1; NRP1-CendR mod: -1; V-ATPase pHluor: 3; ASAP1 GAP inh: 13; ARFGAP1 inh: 4

How did CCOc1ccc(Br)cc1S(=O)(=O)NCC(c1ccc(OC)cc1)N1CCOCC1 (centres undefined) do in these assays?
Exocytosis inh: 0; NRP1-CendR mod: -10; V-ATPase pHluor: -2; ASAP1 GAP inh: 5; ARFGAP1 inh: -8

Results for CCOc1ccc(-c2cnc(NCc3cccc4ccccc34)n2CCOC)cc1 ?
Exocytosis inh: 111*; NRP1-CendR mod: 0; V-ATPase pHluor: 3; ASAP1 GAP inh: -1; ARFGAP1 inh: 0; Exocytosis CP01: 1

Results for COc1cccc(N2C(=NC(=O)C3CCCCC3)SC3CS(=O)(=O)CC32)c1 (centres undefined) ?
Exocytosis inh: -4; NRP1-CendR mod: 2; V-ATPase pHluor: 4; ASAP1 GAP inh: -19; ARFGAP1 inh: -8

How did O=C(Nc1ccc(S(=O)(=O)NCc2ccco2)cc1)c1ccc2ccccc2n1 do in these assays?
Exocytosis inh: 98*; NRP1-CendR mod: -6; V-ATPase pHluor: -1; ASAP1 GAP inh: 2; ARFGAP1 inh: 7; Exocytosis CP01: -9

How did CC1Sc2ccc(S(=O)(=O)NCCc3ccc(S(N)(=O)=O)cc3)cc2NC1=O (centres undefined) do in these assays?
Exocytosis inh: 0; NRP1-CendR mod: 12; V-ATPase pHluor: 0; ASAP1 GAP inh: -15; ARFGAP1 inh: -5

What do the screens show for `CCOC(=O)c1ccc(-n2c(C)ccc2C)cc1`?
Exocytosis inh: 5; NRP1-CendR mod: 8; V-ATPase pHluor: -7; ASAP1 GAP inh: -15; ARFGAP1 inh: 3

How did Cc1cc(=O)oc2cc(OC(C)C(=O)NC3CCN(Cc4ccccc4)CC3)ccc12 (centres undefined) do in these assays?
Exocytosis inh: -3; NRP1-CendR mod: -2; V-ATPase pHluor: -1; ASAP1 GAP inh: 5; ARFGAP1 inh: -7

How did CC1CCc2[nH]c3ccc(C(=O)O)cc3c2C1 (centres undefined) do in these assays?
Exocytosis inh: -6; NRP1-CendR mod: -4; V-ATPase pHluor: -3; ASAP1 GAP inh: -3; ARFGAP1 inh: 10

What do the screens show for `O=C1C(=O)N(C/C=C/c2ccccc2)c2ccccc21`?
Exocytosis inh: 62*; NRP1-CendR mod: 1; V-ATPase pHluor: -3; ASAP1 GAP inh: 11; ARFGAP1 inh: -6; Exocytosis CP01: -2

How did CCCN(C(=O)COc1ccc(Cl)cc1Cl)c1c(N)n(Cc2ccccc2)c(=O)[nH]c1=O do in these assays?
Exocytosis inh: 83*; NRP1-CendR mod: 16; V-ATPase pHluor: 1; ASAP1 GAP inh: -5; ARFGAP1 inh: -7; Exocytosis CP01: -3

What do the screens show for `COc1ccccc1C(OC(=O)c1cccs1)C(=O)NCC1CCCO1` (centres undefined)?
Exocytosis inh: 61*; NRP1-CendR mod: 9; V-ATPase pHluor: 2; ASAP1 GAP inh: -3; ARFGAP1 inh: -1; Exocytosis CP01: -12

How did CCCCN1C(=O)C(CC(=O)NCc2ccco2)CC(C(=O)N2CCCCCC2)=C1C (centres undefined) do in these assays?
Exocytosis inh: -21; NRP1-CendR mod: -23; ASAP1 GAP inh: 3; ARFGAP1 inh: 16

How did CCCCCCNCC(=O)N1CCC(Cc2ccccc2)CC1 do in these assays?
Exocytosis inh: 70*; NRP1-CendR mod: 0; V-ATPase pHluor: 0; ASAP1 GAP inh: 1; ARFGAP1 inh: 1; Exocytosis CP01: -13

What do the screens show for `COc1cccc(NC(=O)Nc2nc(-c3ccc(OC)c(OC)c3)cs2)c1`?
Exocytosis inh: 78*; NRP1-CendR mod: -9; V-ATPase pHluor: -2; ASAP1 GAP inh: -4; ARFGAP1 inh: 10; Exocytosis CP01: 87*

How did COc1cccc(-c2cnc3c(NC=O)cc(-c4ccccc4)cn23)c1 do in these assays?
Exocytosis inh: 97*; NRP1-CendR mod: -13; ASAP1 GAP inh: -20; ARFGAP1 inh: -19; Exocytosis CP01: 70*

How did COc1ccc(OC)c(NC(=O)c2cc(-c3cc(Cl)ccc3O)n[nH]2)c1 do in these assays?
Exocytosis inh: 90*; NRP1-CendR mod: 4; V-ATPase pHluor: -7; ASAP1 GAP inh: -5; ARFGAP1 inh: -1; Exocytosis CP01: 58

Results for Cc1ccc(NC(=O)CN2C(=O)NC3(CCCCC3C)C2=O)cc1S(=O)(=O)N1CCOCC1 (centres undefined) ?
Exocytosis inh: -6; NRP1-CendR mod: -4; V-ATPase pHluor: -1; ASAP1 GAP inh: -4; ARFGAP1 inh: 4

How did COc1cccc(Sc2nc(-c3ccccc3)ncc2S(C)(=O)=O)c1 do in these assays?
Exocytosis inh: 65*; NRP1-CendR mod: -1; V-ATPase pHluor: -2; ASAP1 GAP inh: -4; ARFGAP1 inh: 0; Exocytosis CP01: 2

How did CC1CCCN(C(=O)c2ccc3ncsc3c2)C1 (centres undefined) do in these assays?
Exocytosis inh: -1; NRP1-CendR mod: 14; V-ATPase pHluor: 0; ASAP1 GAP inh: -1; ARFGAP1 inh: 4

Results for Cc1cc(C)cc(N(C(=O)CNC(=O)c2ccco2)C(C(=O)NC2CCCCC2)c2cccnc2)c1 (centres undefined) ?
Exocytosis inh: 7; NRP1-CendR mod: 6; V-ATPase pHluor: -4; ASAP1 GAP inh: -10; ARFGAP1 inh: 13

What do the screens show for `CCOC(=O)N1CCN(C(=O)CCC(=O)c2ccc(OCC)cc2)CC1`?
Exocytosis inh: -6; NRP1-CendR mod: -24; V-ATPase pHluor: 2; ASAP1 GAP inh: 5; ARFGAP1 inh: -3

Results for CC(C)(C)c1ccc(OCc2ccc(C(=O)Nc3cccnc3)o2)cc1 ?
Exocytosis inh: 18; NRP1-CendR mod: 10; V-ATPase pHluor: -1; ASAP1 GAP inh: -12; ARFGAP1 inh: -4

Results for CCN(CC(=O)NCc1ccc(Cl)cc1)C(=O)CCc1ccccc1 ?
Exocytosis inh: 14; NRP1-CendR mod: -10; V-ATPase pHluor: -2; ASAP1 GAP inh: 10; ARFGAP1 inh: 15

What do the screens show for `Cn1nc(C(F)(F)F)c2cc(C(=O)Nc3ccc(C(F)(F)F)cc3)sc21`?
Exocytosis inh: 86*; NRP1-CendR mod: -6; V-ATPase pHluor: 4; ASAP1 GAP inh: 8; ARFGAP1 inh: 7; Exocytosis CP01: 2
